# In BindingDB's records for doi:10.1021/jm9014197 (Wyeth Research, 2009):
# Biological target: T1, Dickkopf-related protein 1 (Homo sapiens, UniProt O94907)
# T1 sequence (O94907 whole entry): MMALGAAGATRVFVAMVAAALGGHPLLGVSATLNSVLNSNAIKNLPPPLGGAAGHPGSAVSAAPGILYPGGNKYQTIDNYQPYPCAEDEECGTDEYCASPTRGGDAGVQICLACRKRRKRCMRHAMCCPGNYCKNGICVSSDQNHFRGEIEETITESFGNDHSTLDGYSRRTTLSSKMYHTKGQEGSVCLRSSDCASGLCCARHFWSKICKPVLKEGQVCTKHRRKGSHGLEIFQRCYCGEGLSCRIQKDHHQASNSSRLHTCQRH
# Assay: Inhibition of Dkk1-mediated Wnt/beta-catenin signaling in osteosarcoma cells assessed as potentiation of TCF-luciferase response
# Outline: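 Cells were transfected with a TCF-luciferase response element plus a renilla standard as the control read-out. Agonism was read as increased luciferase light output relative to DMSO alone. EC50 values are the average of at least two experiments run in triplicate.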
row,SMILES,EC50 [µM]
1,NC1CCN(c2nccc(-c3ccc4ccccc4c3)n2)CC1 [1-(4-(naphthalen-2-yl)pyrimidin-2-yl)piperidin-4-amine],1
2,Cc1ccc(-c2ccnc(Nc3ccc(S(N)(=O)=O)cc3)n2)s1 [4-(4-(5-methylthiophen-2-yl)pyrimidin-2-ylamino)benzenesulfonamide],7.8
3,NS(=O)(=O)c1ccc(Nc2nccc(-c3ccc4ccccc4c3)n2)cc1 [4-(4-(naphthalen-2-yl)pyrimidin-2-ylamino)benzenesulfonamide],1
4,Cc1ccc(-c2ccnc(N(C)c3ccc(S(N)(=O)=O)cc3)n2)s1 [4-(methyl(4-(5-methylthiophen-2-yl)pyrimidin-2-yl)amino)benzenesulfonamide],9.8
5,NCC1CCN(c2nccc(-c3ccc4ccccc4c3)n2)CC1 [(1-(4-(naphthalen-2-yl)pyrimidin-2-yl)piperidin-4-yl)methanamine],0.63
6,CC(=O)NCC1CCN(c2nccc(-c3ccc4ccccc4c3)n2)CC1 [N-((1-(4-(naphthalen-2-yl)pyrimidin-2-yl)piperidin-4-yl)methyl)acetamide],1.9
